Reference: ChEMBL document CHEMBL1127559, “Syntheses and anticholinesterase activity of tetrahydrobenzazepine carbamates” (J Med Chem, 1994)

How the values were obtained:
Mus musculus [1] = species: Mus musculus; assay: Minimal dose to produce side effects was determined for diarrhea; assay type: functional
Method in brief: (§1)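 Mice fasted overnight, dosed ip or po at 10 mL/kg and housed singly in novel cages. Salivation, tremor and diarrhea each scored on a 5-point scale at 15, 30 and 60 min post-dose. Value is the minimal dose producing the sign.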

Mus musculus [2] = species: Mus musculus; assay: Minimal dose to produce side effects was determined for salivation; assay type: functional; method in brief: as §1
Mus musculus [3] = species: Mus musculus; assay: Minimal dose to produce side effects was determined for tremor; assay type: functional; method in brief: as §1
[4] = Lethal dose was measured at 24 hour in mice following intraperitoneal administration.; assay type: toxicity, organism-based; conditions: mouse, in vivo, ip
Method in brief: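 Mice fasted overnight and dosed ip at 10 mL/kg, then housed singly in novel cages. Lethality scored over 24 h using at least four dose levels with nine animals per dose. LD50 calculated by Spearman-Karber.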

Acetylcholinesterase = Acetylcholinesterase (Homo sapiens, UniProt P22303); assay: In vitro inhibitory activity against human acetylcholinesterase; assay type: functional
Chain of Acetylcholinesterase (P22303 whole entry): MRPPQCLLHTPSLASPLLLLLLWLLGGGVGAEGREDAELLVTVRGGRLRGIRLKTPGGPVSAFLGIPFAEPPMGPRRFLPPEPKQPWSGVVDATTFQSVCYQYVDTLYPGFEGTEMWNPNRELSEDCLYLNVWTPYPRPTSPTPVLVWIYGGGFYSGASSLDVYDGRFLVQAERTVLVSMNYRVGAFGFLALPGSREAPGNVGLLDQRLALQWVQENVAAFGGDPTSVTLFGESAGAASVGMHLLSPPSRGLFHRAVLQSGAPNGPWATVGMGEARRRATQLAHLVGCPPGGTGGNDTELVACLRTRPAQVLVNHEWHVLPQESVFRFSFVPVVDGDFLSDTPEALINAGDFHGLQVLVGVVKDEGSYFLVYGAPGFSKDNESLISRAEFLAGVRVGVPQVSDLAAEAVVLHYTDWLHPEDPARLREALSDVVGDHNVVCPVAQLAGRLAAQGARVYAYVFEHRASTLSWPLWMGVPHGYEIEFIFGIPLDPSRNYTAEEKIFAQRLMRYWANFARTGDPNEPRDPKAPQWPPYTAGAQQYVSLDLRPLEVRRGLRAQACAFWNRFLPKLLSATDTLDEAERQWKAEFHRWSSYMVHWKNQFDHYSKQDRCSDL

Mus musculus [5] = species: Mus musculus; assay: Minimal dose to produce side effects was determined for diarrhea in mice; assay type: functional; method in brief: as §1
Mus musculus [6] = species: Mus musculus; assay: Minimal dose to produce side effects was determined for tremor in mice; assay type: functional; method in brief: as §1
Mus musculus [7] = species: Mus musculus; assay: Minimal dose to produce side effects was determined for salivation in mice; assay type: functional; method in brief: as §1

For `CCCCCCCNC(=O)Oc1ccc2c(c1)C1CCN(CC)C2C1` (stereo unspecified), the Dose (Mus musculus [1]) was 3.2 mg/kg, the Dose (Mus musculus [2]) was 17.8 mg/kg and the Dose (Mus musculus [3]) was 17.8 mg/kg. The LD50 at 24 h [4] was 22 mg/kg and the IC50 (Acetylcholinesterase) was 169 nM.

Work on `CCCCCCCNC(=O)Oc1ccc2c(c1)C1(C)CCN(CC)C2C1` (stereo unspecified) yielded a Dose (Mus musculus [1]) of 1 mg/kg, a Dose (Mus musculus [3]) of 1.8 mg/kg and an LD50 at 24 h [4] of 4 mg/kg. The IC50 (Acetylcholinesterase) was 159 nM.

`CNC(=O)Oc1ccc2c(c1)[C@]1(C)CCN(C)[C@@H]1N2C` [PHYSOSTIGMINE] gave a Dose (Mus musculus [5]) of 0.32 mg/kg, a Dose (Mus musculus [6]) of 0.32 mg/kg and a Dose (Mus musculus [7]) of 0.32 mg/kg.

With `CCN1CCC2CC1c1ccc(OC(=O)NC)cc12` (stereo unspecified) the LD50 at 24 h [4] was 1 mg/kg and the IC50 (Acetylcholinesterase) was 171 nM.

`CCCCNC(=O)Oc1ccc2c(c1)C1CCN(CC)C2C1` (stereo unspecified) gave an IC50 (Acetylcholinesterase) of 206 nM.

In the case of `CCCCCCNC(=O)Oc1ccc2c(c1)[C@]1(C)CCN(CC)[C@@H]1C2`, the Dose (Mus musculus [1]) is reported as 1.8 mg/kg, the Dose (Mus musculus [2]) is reported as 3.2 mg/kg and the Dose (Mus musculus [3]) is reported as 3.2 mg/kg. For the same compound, the LD50 at 24 h [4] was 4 mg/kg.

Compound `CCCCCCNC(=O)Oc1ccc2c(c1)C1CCN(C)C2C1` (stereo unspecified) has a Dose (Mus musculus [2]) of 5.6 mg/kg, a Dose (Mus musculus [3]) of 3.2 mg/kg and an LD50 at 24 h [4] of 6 mg/kg.

`CCCCCCCNC(=O)Oc1ccc2c(c1)C1CCN(C)C2C1` (stereo unspecified) gave a Dose (Mus musculus [2]) of 10 mg/kg, a Dose (Mus musculus [3]) of 10 mg/kg and an LD50 at 24 h [4] of 18 mg/kg. The IC50 (Acetylcholinesterase) was 143 nM.

For `CCCCCCCNC(=O)Oc1ccc2c(c1)[C@]1(C)CCN(C)[C@@H]1N2C` [EPTASTIGMINE], the Dose (Mus musculus [1]) was 1.8 mg/kg, the Dose (Mus musculus [2]) was 10 mg/kg and the Dose (Mus musculus [3]) was 10 mg/kg.

In the case of `CCCCCCNC(=O)Oc1ccc2c(c1)C1(C)CCN(CC)C2C1` (stereo unspecified), the LD50 at 24 h [4] is reported as 9 mg/kg and the IC50 (Acetylcholinesterase) is reported as 133 nM.

With `CCCCCCNC(=O)Oc1ccc2c(c1)C1CCN(CC)C2C1` (stereo unspecified) the Dose (Mus musculus [1]) was 1.8 mg/kg, the Dose (Mus musculus [2]) was 3.2 mg/kg and the Dose (Mus musculus [3]) was 3.2 mg/kg. For the same compound, the LD50 at 24 h [4] was 9 mg/kg and the IC50 (Acetylcholinesterase) was 125 nM.
